The source made the active and inactive calls. The rule behind the calls is not given here.
Experiments:
[1] = target: T1, Coagulation factor X (Homo sapiens, UniProt P00742); assay: Inhibition of human factor 10a by amydolitic assay
Procedure, shortened: (§1)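 Human factor Xa (2 nM) in 10 mM Tris pH 8, 0.15 M NaCl, 0.1% PEG 6000, preincubated 30 min at 25 °C with compound (final 10 nM–0.25 mM, ≤2% DMSO). Started with 0.04 mM S-2765; p-nitroanilide release at 405 nm for 5 min, 25 °C. Initial velocities give IC50 (≥3 determinations), Ki by Cheng-Prusoff.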

[2] = target: Prothrombin (Bos taurus, UniProt P00735); assay: Inhibition of bovine factor 2a by amydolitic assay
Procedure, shortened: (§2)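 Bovine thrombin (0.41 U/mL) in 10 mM Tris pH 8 with 0.15 M NaCl and 0.1% PEG 6000, compound (final 10 nM–0.25 mM, ≤2% DMSO) for 30 min at 25 °C, then 0.050 mM S-2238.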

[3] = organism: Bos taurus; assay: Inhibition of bovine alpha-chymotrypsin at 250 uM by amydolitic assay
Procedure, shortened: (§3)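 Bovine α-chymotrypsin (0.4 µg/mL) in 50 mM Tris pH 7.5 with 50 mM CaCl2, incubated with compound (final 10 nM–0.25 mM) or DMSO 10 min at 25 °C. Substrate 0.185 mM N-succinyl-Ala-Ala-Pro-Phe-p-nitroanilide added; 405 nm read 5 min at 25 °C. Initial-rate IC50 (≥3 determinations) converted to Ki by Cheng-Prusoff.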

[4] = Inhibition of bovine alpha-chymotrypsin by amydolitic assay; design: species or system Bos taurus; procedure, shortened: as §3
[5] = target: Prothrombin (Bos taurus) (UniProt P00735); assay: Inhibition of bovine factor 2a at 250 uM by amydolitic assay; procedure, shortened: as §2
[6] = test system: Platelet; assay: Inhibition of ADP-induced platelet aggregation in human platelet rich plasma; type: functional
Procedure, shortened: (§4)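 Citrated human venous blood spun 800 rpm 15 min at 21 °C for PRP, platelets adjusted to 230000 µL-1 with PPP. PRP preincubated with compound (final 10 µM–1 mM, 0.5% DMSO) 5 min at 37 °C with stirring, then 10 µM final ADP or epinephrine. Turbidimetric (Born) transmittance at 640 nm over 5 min. IC50 from sigmoid fit, ≥3 determinations in duplicate, mean ± SEM.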

[7] = test system: Platelet; assay: Inhibition of epinephrine-induced platelet aggregation in human platelet rich plasma; type: functional; procedure, shortened: as §4
[8] = test system: Plasma; assay: Anticoagulant activity in human plasma assessed as concentration required to double the activated partial thromboplastin time; type: functional
Procedure, shortened: (§5)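 Pooled lyophilized human plasma with aPTT reagent and 0.025 mol/L CaCl2; inhibitor or solvent at increasing concentrations incubated with plasma 3 min at 37 °C. Clotting time read on a coagulometer against control plasma, triplicate measurements; concentration giving 2-fold aPTT prolongation calculated from concentration-response curves.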

[9] = target: T1, Coagulation factor X; assay: Inhibition of human factor 10a at 250 uM by amydolitic assay; procedure, shortened: as §1
[10] = test system: Plasma; assay: Anticoagulant activity in human plasma assessed as effect on double the activated partial thromboplastin time upto 1 mM; type: functional, cell-free; procedure, shortened: as §5

T1 sequence (P00742 41-179 limits assumed): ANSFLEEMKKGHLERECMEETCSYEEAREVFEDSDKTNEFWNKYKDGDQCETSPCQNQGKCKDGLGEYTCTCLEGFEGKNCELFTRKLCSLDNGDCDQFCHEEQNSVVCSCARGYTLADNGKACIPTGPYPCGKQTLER
T1 sequence (P00742 235-488 limits assumed): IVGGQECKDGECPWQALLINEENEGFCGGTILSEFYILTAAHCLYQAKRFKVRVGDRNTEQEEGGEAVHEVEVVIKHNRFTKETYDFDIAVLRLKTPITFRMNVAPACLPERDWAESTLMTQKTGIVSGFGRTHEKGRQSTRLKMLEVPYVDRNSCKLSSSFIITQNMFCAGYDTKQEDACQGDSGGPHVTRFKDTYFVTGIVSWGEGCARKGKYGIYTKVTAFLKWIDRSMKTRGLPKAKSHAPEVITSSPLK

Row | Structure (SMILES) | Ki [1] [µM] | Ki [2] [µM] | inhibition [3] [%] | Ki [4] [µM] | inhibition [5] [%] | IC50 [6] [µM] | IC50 [7] [µM] | inhibition [9] [%] | 2PT [8] [µM] | Activity [10]
1 | O=C(Nc1cccc(OCc2ccc(-c3c(F)cc(F)cc3F)cc2)c1)C1CCNCC1 | 9.47 | 26.7 | < 30 | – | – | – | – | – | – | –
2 | O=C(Nc1cccc(OCc2ccc(-c3ccc(F)cc3)cc2)c1)C1CCNCC1 | 3.87 | – | < 30 | – | < 30 | 35 | 19 | – | – | –
3 | CCCCCCOc1ccc(NC(=O)C2CCCNC2)cc1 (centres undefined) | – | – | – | – | < 30 | 85 | 43 | < 30 | – | –
4 | N=C(N)N1CCC(C(=O)Nc2cccc(OCc3ccc(F)cc3)c2)CC1 | 33.8 | 20.8 | – | – | – | 768 | – | – | – | –
5 | COc1ccc(NC(=O)C2CCCNC2)cc1 (centres undefined) | – | – | – | – | – | 983 | – | – | – | –
6 | O=C(Nc1cccc(OCc2ccccc2)c1)C1CCCNC1 (centres undefined) | – | – | – | – | < 30 | 128 | – | < 30 | – | –
7 | O=C(Nc1cccc(OCc2ccc(-c3ccccc3)cc2)c1)C1CCCNC1 (centres undefined) | 2.5 | – | – | – | < 30 | 153 | 87 | – | – | –
8 | O=C(Nc1cccc(OCc2ccc(-c3cc(F)c(F)c(F)c3)cc2)c1)C1CCNCC1 | 0.666 | – | < 30 | – | < 30 | 76.7 | – | – | – | –
9 | O=C(Nc1cccc(OCc2ccc(-c3cc(F)ccc3F)cc2)c1)C1CCNCC1 | 1.27 | – | < 30 | – | < 30 | – | – | – | – | –
10 | O=C(Nc1cccc(OCc2ccc(-c3cc(F)cc(F)c3)cc2)c1)C1CCNCC1 | 0.13 | – | – | 60.3 | < 30 | 27.8 | 17 | – | 190 | –
11 | O=C(Nc1cccc(OCc2ccc(-c3c(F)cccc3F)cc2)c1)C1CCNCC1 | 1.45 | – | < 30 | – | < 30 | – | – | – | – | –
12 | O=C(Nc1cccc(OCc2ccc(-c3ccccc3F)cc2)c1)C1CCNCC1 | 0.767 | – | < 30 | – | < 30 | 62.7 | – | – | – | –
13 | N=C(N)N1CCCC(C(=O)Nc2cccc(OCc3ccc(-c4ccccc4)cc3)c2)C1 (centres undefined) | 2 | 31.3 | – | – | – | > 1000 | – | – | – | –
14 | N=C(N)N1CCC(C(=O)Nc2cccc(OCc3ccc(-c4ccccc4)cc3)c2)CC1 | 5.2 | 40.4 | – | – | – | 400 | 244 | – | – | –
15 | O=C(Nc1cccc(OCc2ccc(F)cc2)c1)C1CCNCC1 | – | – | – | – | < 30 | 68 | 36 | < 30 | – | –

The next lines start with results.

Row | Ki [1] [µM] | Ki [2] [µM] | inhibition [3] [%] | Ki [4] [µM] | inhibition [5] [%] | IC50 [6] [µM] | IC50 [7] [µM] | inhibition [9] [%] | Structure (SMILES) | 2PT [8] [µM] | Activity [10]
16 | 0.548 | – | – | 60 | < 30 | – | – | – | O=C(Nc1cccc(OCc2ccc(-c3cccc(F)c3F)cc2)c1)C1CCNCC1 | – | –
17 | 0.057 | – | < 30 | – | < 30 | 65.7 | – | – | O=C(Nc1cccc(OCc2ccc(-c3ccc(C(F)(F)F)cc3)cc2)c1)C1CCNCC1 | 140 | –
18 | 260 | – | – | – | < 30 | 103 | 70 | – | O=C(Nc1cccc(OCc2ccc(F)cc2)c1)C1CCCNC1 (centres undefined) | – | –
19 | 0.177 | – | – | 31 | < 30 | 34.7 | 14.4 | – | O=C(Nc1cccc(OCc2ccc(-c3cccc(F)c3)cc2)c1)C1CCNCC1 | 205 | –
20 | – | – | – | – | < 30 | 121 | 93 | < 30 | O=C(Nc1ccc(OCc2ccc(F)cc2)cc1)C1CCNCC1 | – | –
21 | 57 | 160 | – | – | – | 274 | – | – | N=C(N)N1CCCC(C(=O)Nc2cccc(OCc3ccc(F)cc3)c2)C1 (centres undefined) | – | –
22 | 0.512 | 54 | < 30 | – | – | 98.8 | – | – | O=C(Nc1cccc(OCc2ccc(-c3ccc(F)cc3F)cc2)c1)C1CCNCC1 | – | –
23 | – | – | – | – | < 30 | 229 | – | < 30 | O=C(Nc1cccc(OCc2ccccc2)c1)C1CCNCC1 | – | inactive
24 | – | – | – | – | < 30 | 125 | – | < 30 | O=C(Nc1ccc(OCc2ccc(-c3ccccc3)cc2)cc1)C1CCCNC1 (centres undefined) | – | –
25 | 1 | – | – | – | < 30 | 111 | 54 | – | O=C(Nc1cccc(OCc2ccc(-c3ccccc3)cc2)c1)C1CCNCC1 | – | –
26 | 126 | – | – | – | < 30 | 135 | – | – | O=C(Nc1ccc(OCc2ccc(-c3ccccc3)cc2)cc1)C1CCNCC1 | – | –
27 | – | – | – | – | < 30 | 113 | – | < 30 | CCCCCCOc1cccc(NC(=O)C2CCCNC2)c1 (centres undefined) | – | –
28 | – | – | – | – | < 30 | 116 | 90 | < 30 | O=C(Nc1ccc(OCc2ccc(F)cc2)cc1)C1CCCNC1 (centres undefined) | – | –

— ChEMBL document CHEMBL1140910, “Fluorinated benzyloxyphenyl piperidine-4-carboxamides with dual function against thrombosis: inhibitors of factor Xa and platelet aggregation” (J Med Chem, 2009)
